pIC50: −log10 of the molar value. Activity calls are given as the source filed them. The calls are words filed in the database; no cut-off is given here.
What was measured:
[1] = Drug uptake in cytoplasm of human A549 cells at 1 uM after 0.25 to 3 hrs by Hoechst 33342 staining based fluorescence microscopy; type: ADME, cell-based; settings: a549, 1 µM
How it was run: (§1)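 A549 cells on coverslips loaded with dyes (1 µM) for 0.25, 0.5, 1, 2 or 3 h at 37 °C, washed, counterstained with Hoechst 33342 (10 µM), mounted in 70% glycerol; red dye and blue nuclear fluorescence imaged by fluorescence microscopy (40×) and overlaid.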

A549 [2] = experiment: Photocytotoxicity against human A549 cells assessed as decrease in cell viability at 500 to 5000 nM preincubated for 1 hr followed by 0.77 mW/cm2 white light irradiation measured after 24 hrs by MTT assay; type: functional, cell-based; settings: TDE = time-dependent effect
How it was run: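 A549 cells (1×10^4/well), plated overnight, given compound for 1 h in serum-free medium, washed twice with PBS, irradiated 0.5, 1, 2 or 4 h at 0.77 mW/cm² (37 °C, 5% CO₂), then 24 h in regular medium; MTT 0.5 mg/mL for 6 h, formazan dissolved in 0.01 N HCl/10% SDS, A550.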

[3] = Cytotoxicity against human A549 cells assessed as decrease in cell viability up to 200 uM after 48 hrs under dark condition by MTT assay; type: toxicity, cell-based; settings: a549, 48 h
How it was run: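 Dark toxicity: A549 cells treated as in the MTT protocol (1 h compound exposure, serum-free medium, washed) with no light, then assessed at 48 h by MTT (0.5 mg/mL, 6 h, formazan in HCl/SDS, A550).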

[4] = Photocytotoxicity against human A549 cells assessed as decrease in cell viability preincubated for 1 hr followed by 0.77 mW/cm2 white light irradiation for 80 mins measured after 24 hrs by MTT assay; type: functional, cell-based; settings: A549, light or radiation study
How it was run: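 IC50 from MTT: A549 cells (1×10^4/well) given graded compound concentrations 1 h in serum-free DMEM (vehicle ≤0.1% DMSO), washed, photo-exposed 80 min at 0.77 mW/cm², regular medium 24 h; MTT 0.5 mg/mL 6 h, A550; viability relative to vehicle control; four replicates, three experiments, mean ± SEM.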

Bos taurus [5] = species: Bos taurus; experiment: Binding affinity to calf thymus duplex DNA assessed as decrease in intensities of maximum absorption at 20 uM by spectrophotometric titration analysis
Bos taurus [6] = species: Bos taurus; experiment: Binding affinity to calf thymus duplex DNA by UV-visible spectra analysis
Bos taurus [7] = species: Bos taurus; experiment: Binding affinity to calf thymus duplex DNA assessed as decrease in intensities of maximum absorption at 20 uM by spectrophotometric titration analysis
A549 [8] = experiment: Photocytotoxicity against human A549 cells assessed as necrosis at 2.5 uM preincubated for 1 hr followed by 0.77 mW/cm2 white light irradiation for 80 mins measured after 2 hrs by trypan blue staining based phase contrast microscopy; type: functional, cell-based
How it was run: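 Cells (1×10^5/well) on coverslips treated 1 h with dye (2.5 µM) or 0.1% DMSO, irradiated 80 min, serum added, 2 h later washed, stained with 0.1% trypan blue in PBS for 5 min, then viewed by phase-contrast microscopy at 40×.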

[9] = Drug uptake in human A549 cells at 1 uM after 0.25 to 3 hrs by Hoechst 33342 staining based fluorescence microscopy; type: ADME, cell-based; settings: a549, 1 µM; how it was run: as §1
[10] = Drug uptake in human A549 cells assessed as mean fluorescence intensity at 2.5 uM after 2 hrs by flow cytometry (reference value: 2.4 +/- 1.1); type: ADME, cell-based; settings: a549, 2 h
[11] = Drug uptake in human A549 cells assessed as mean fluorescence intensity at 2.5 uM after 4 hrs by flow cytometry (reference value: 2.4 +/- 1.1); type: ADME, cell-based; settings: a549, 4 h
[12] = Drug uptake in human A549 cells assessed as mean fluorescence intensity at 2.5 uM after 8 hrs by flow cytometry (reference value: 2.4 +/- 1.1); type: ADME, cell-based; settings: a549, 8 h
[13] = Drug uptake in human A549 cells assessed as mean fluorescence intensity at 2.5 uM after 16 hrs by flow cytometry (reference value: 2.4 +/- 1.1); type: ADME, cell-based; settings: a549, 16 h
[14] = Drug uptake in human A549 cells assessed as mean fluorescence intensity at 2.5 uM after 24 hrs by flow cytometry (reference value: 2.4 +/- 1.1); type: ADME, cell-based; settings: a549, 24 h

| SMILES | Drug uptake [1] | Activity (A549 [2]) | Activity [3] | pIC50 [4] | Activity (Bos taurus [5]) | Kb (Bos taurus [6]) [×10⁴ /M] | Activity (Bos taurus [7]) | Activity (A549 [8]) | Drug uptake [9] | Flu intensity [10] | Flu intensity [11] | Flu intensity [12] | Flu intensity [13] | Flu intensity [14] |
| --- | --- | --- | --- | --- | --- | --- | --- | --- | --- | --- | --- | --- | --- | --- |
| CCC1=C(C)C2=C(c3ccccc3)c3c(C)c(CC)c(C)n3[B-](F)(F)[N+]2=C1/C=C/c1ccc(O[C@H]2O[C@H](CO)[C@@H](O)[C@H](O)[C@H]2O)cc1 | Active | Tde | Non-Toxic | 5.60 | – | – | – | – | – | – | – | – | – | – |
| CCC1=C(C)C2=C(c3ccc(O[C@H]4O[C@H](CO)[C@@H](O)[C@H](O)[C@H]4O)cc3)c3c(C)c(CC)c(C)n3[B-](F)(F)[N+]2=C1C | Active | Tde | Non-Toxic | < 5.00 | Active | 3.4 | Active | – | – | – | – | – | – | – |
| CCC1=C(C)C2=C(c3ccc(O)cc3)c3c(C)c(CC)c(C)n3[B-](F)(F)[N+]2=C1C | Active | Tde | Non-Toxic | 5.68 | – | – | – | Active | – | – | – | – | – | – |
| CCC1=C(C)C2=C(c3ccccc3)c3c(C)c(CC)c(C)n3[B-](F)(F)[N+]2=C1/C=C/c1ccc(O)cc1 | Active | Tde | Non-Toxic | 5.19 | – | – | – | – | – | – | – | – | – | – |
| CCC1=C(C)C2=C(C)c3c(C)c(CC)c(C)n3[B-](F)(F)[N+]2=C1C | – | – | – | 5.17 | – | – | – | – | Active | – | – | – | – | – |
| CCC1=C(C)C2=C(C)c3c(C)c(CC)c(C)n3[B-](F)(F)[N+]2=C1/C=C/c1ccc(O)cc1 | Active | Tde | Non-Toxic | 5.19 | – | – | – | – | – | 88 | 53.7 | 43.9 | 40.9 | 38.4 |
